The target in data set [1] is T1, Growth hormone secretagogue receptor type 1 (Homo sapiens, UniProt Q92847). In words: Displacement of human [125I]-ghrelin from GHS-R1a (unknown origin) expressed in HEK293 cell membranes after 1 hr by radioligand binding assay.
Data set [2] has as its target T1, Growth hormone secretagogue receptor type 1. Kind of data set: Agonist activity at human GHS receptor assessed as intracellular myo-IP1 secretion after 90 mins by HTRF analysis. In kind it is functional, cell-based. For orientation: In TR-FRET formats the signal depends on donor and acceptor labels being close together.
The target of data set [3] is Voltage-gated inwardly rectifying potassium channel KCNH2 (Homo sapiens, UniProt Q12809). Kind of data set: Inhibition of human ERG expressed in CHO cells. In kind it is cell-based. In outline: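 hERG currents recorded from CHO cells expressing hERG.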
Data set [4] is described as follows: 1-octanol/aqueous buffer distribution coefficient, log D of compound at pH 7.4. In kind it is physicochemical.
Data set [5] is described as follows: Intrinsic clearance in human liver microsomes. In kind it is ADME, microsome. As to conditions: read-out: CLH.
The target of data set [6] is hERG (KCNH2) (Homo sapiens, UniProt Q12809). Kind of data set: Inhibition of human ERG expressed in CHO cells at 11 uM relative to control. In kind it is cell-based. As to conditions: CHO cells that express hERG. (In general: hERG is a cardiac potassium channel; its block is linked to QT prolongation.)
The mark [7] stands for this setting: 1-octanol/aqueous buffer, read-out: logD.

Each structure is given as a SMILES string.

Chain of Voltage-gated inwardly rectifying potassium channel KCNH2 (Q12809 whole entry): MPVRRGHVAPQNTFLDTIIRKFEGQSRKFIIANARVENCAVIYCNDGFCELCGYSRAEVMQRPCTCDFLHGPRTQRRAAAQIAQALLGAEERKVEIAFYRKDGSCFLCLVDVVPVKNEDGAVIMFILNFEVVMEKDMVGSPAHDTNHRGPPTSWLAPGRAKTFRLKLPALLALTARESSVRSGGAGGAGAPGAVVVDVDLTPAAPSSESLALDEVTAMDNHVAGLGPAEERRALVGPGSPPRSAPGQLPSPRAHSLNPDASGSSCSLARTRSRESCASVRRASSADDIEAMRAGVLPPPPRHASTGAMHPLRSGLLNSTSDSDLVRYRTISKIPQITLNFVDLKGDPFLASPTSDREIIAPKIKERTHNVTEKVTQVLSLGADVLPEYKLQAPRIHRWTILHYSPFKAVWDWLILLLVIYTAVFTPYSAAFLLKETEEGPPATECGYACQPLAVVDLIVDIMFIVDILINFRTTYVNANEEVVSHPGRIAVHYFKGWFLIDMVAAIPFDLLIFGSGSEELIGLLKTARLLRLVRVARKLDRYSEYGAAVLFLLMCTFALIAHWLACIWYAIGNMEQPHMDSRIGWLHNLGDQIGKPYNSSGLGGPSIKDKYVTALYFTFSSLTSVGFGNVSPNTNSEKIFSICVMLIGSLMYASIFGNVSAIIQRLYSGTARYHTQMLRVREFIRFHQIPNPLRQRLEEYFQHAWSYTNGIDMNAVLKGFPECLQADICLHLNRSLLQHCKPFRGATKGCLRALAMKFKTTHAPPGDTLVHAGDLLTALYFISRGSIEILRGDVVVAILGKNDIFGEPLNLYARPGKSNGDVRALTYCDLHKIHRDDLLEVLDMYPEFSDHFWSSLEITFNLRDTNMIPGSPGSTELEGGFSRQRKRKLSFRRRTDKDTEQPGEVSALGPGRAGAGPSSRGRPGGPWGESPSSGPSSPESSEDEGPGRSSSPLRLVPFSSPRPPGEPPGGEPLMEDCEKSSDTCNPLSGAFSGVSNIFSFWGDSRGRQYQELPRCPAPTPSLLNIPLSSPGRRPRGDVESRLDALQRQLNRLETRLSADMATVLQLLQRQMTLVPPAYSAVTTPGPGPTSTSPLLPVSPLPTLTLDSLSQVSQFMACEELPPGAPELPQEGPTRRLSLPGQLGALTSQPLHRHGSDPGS
T1 sequence (Q92847 whole entry): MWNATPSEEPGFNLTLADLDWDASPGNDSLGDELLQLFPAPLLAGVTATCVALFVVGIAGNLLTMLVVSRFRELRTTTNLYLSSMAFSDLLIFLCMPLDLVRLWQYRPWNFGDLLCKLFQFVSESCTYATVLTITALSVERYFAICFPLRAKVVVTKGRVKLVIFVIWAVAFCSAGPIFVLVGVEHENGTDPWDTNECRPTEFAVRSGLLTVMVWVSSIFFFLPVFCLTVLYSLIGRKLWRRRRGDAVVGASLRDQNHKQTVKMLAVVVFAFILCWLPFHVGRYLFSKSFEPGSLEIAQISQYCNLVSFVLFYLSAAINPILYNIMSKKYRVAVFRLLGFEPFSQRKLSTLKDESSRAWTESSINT
Chain of hERG (KCNH2) (Q12809 whole entry): as the sequence (Q12809 whole entry) above

On to `CN(C)CCC(=O)N[C@H]1c2ccccc2C[C@@H]1NC(=O)c1cc2cc(F)c(F)cc2[nH]1`, for which the results for the IC50 in data set [1] (read-out: IC50) and in data set [3] were 98 nM and 3980 nM, respectively. Further, in data set [2] (read-out: EC50), the EC50 turned out to be 35 nM.
For orientation: logD means lipophilicity at a set pH, counting ionised and neutral species. Consider `CN1CCO[C@@H](C(=O)N[C@H]2c3ccccc3C[C@@H]2NC(=O)c2ccc3c(ccn3C)c2)C1`, for which the IC50 in data set [1] (read-out: IC50) is more than 2900 nM; in data set [1] (read-out: pIC50 (converted)) it was more than 3160 nM. In addition, the EC50 in data set [2] (read-out: EC50) was 274 nM. For the same compound, the logD in data set [4] (setting [7]) was determined as 2.4.
On to `Nc1ccncc1C(=O)N[C@H]1c2ccccc2C[C@@H]1NC(=O)c1cc2ccccc2[nH]1`, for which the IC50 in data set [1] (read-out: IC50) was found to be 49 nM. For the same compound, in data set [2] (read-out: EC50), the EC50 worked out at 25 nM. In data set [4] (setting [7]), the logD turned out to be 2.4.
For the compound `CN1CCC[C@@H]1CC(=O)N[C@H]1c2ccccc2C[C@@H]1NC(=O)c1ccc2c(ccn2C)c1`, the IC50 in data set [1] (read-out: IC50) came to 184 nM. The EC50 in data set [2] (read-out: EC50) was more than 740 nM; in data set [2] (read-out: pEC50 (converted)), more than 794 nM. The log distribution coefficient (logD) in data set [4] (setting [7]) was 1.8.
What is called pIC50 is −log10 of the IC50, conventionally taken in molar units. Low readings indicate a large IC50, high ones a small IC50. `CN1CCCO[C@@H](C(=O)N[C@H]2c3ccccc3C[C@@H]2NC(=O)c2ccc3c(ccn3C)c2)C1` registered a pIC50 in data set [1] (hek293) of less than 6. For the same compound, in data set [1] (read-out: IC50), the IC50 is more than 1000 nM. Besides, the EC50 in data set [2] (read-out: EC50) came out at 262 nM. For the same compound, in data set [4] (setting [7]), the logD came out at 2.3.
For the compound `Cc1ccc2[nH]c(C(=O)N[C@H]3Cc4ccccc4[C@@H]3NC(=O)c3cnccc3N)cc2c1`, the IC50 in data set [1] (read-out: IC50) turned out to be 35 nM. Moreover, in data set [2] (read-out: EC50), the EC50 came out at 14 nM. Moreover, the logD in data set [4] (setting [7]) amounted to 3.
The matching figures for `CN1CCC[C@@H](C(=O)N[C@H]2c3ccccc3C[C@@H]2NC(=O)c2ccc3c(ccn3C)c2)C1`: 528 nM, 170 nM and 1.9.
In the same order, the values of `CN1CCC[C@H]1CC(=O)N[C@H]1c2ccccc2C[C@@H]1NC(=O)c1ccc2c(ccn2C)c1` are 29 nM, 19 nM and 1.7.
Regarding `CN1CCCO[C@H](C(=O)N[C@H]2c3ccccc3C[C@@H]2NC(=O)c2ccc3c(ccn3C)c2)C1`, in data set [1] (read-out: IC50), the IC50 came to 71 nM. For the same compound, in data set [2] (read-out: EC50), the EC50 was determined as 10 nM. Besides, in data set [4] (setting [7]), the logD came to 2.3.
`COCCNCCC(=O)N[C@H]1c2ccccc2C[C@@H]1NC(=O)c1cc2ccccc2n1C`: the IC50 in data set [1] (read-out: IC50) was 430 nM; in data set [3], 1580 nM. The EC50 in data set [2] (read-out: EC50) was found to be 160 nM.
As to `Cn1ccc2c(F)c(C(=O)N[C@H]3Cc4ccccc4[C@@H]3NC(=O)c3cnccc3N)ccc21`, the IC50 in data set [1] (read-out: IC50) is 13 nM. For the same compound, the figures for the EC50 in data set [2] (read-out: EC50) and in data set [2] (read-out: pEC50 (converted)) were 3 nM and 10 nM, respectively. Moreover, in data set [4] (setting [7]), the logD worked out at 2.9.
As to `Cn1c(C(=O)N[C@H]2Cc3ccccc3[C@@H]2NC(=O)c2cnccc2N)cc2ccccc21`, in data set [1] (read-out: IC50), the IC50 came to 246 nM. For the same compound, the EC50 in data set [2] (read-out: EC50) was found to be 15 nM. Also, in data set [4] (setting [7]), the logD is 4.1.
As to `CN(C)CCNC(=O)[C@@H]1c2ccccc2C[C@H]1NC(=O)c1cc2ccccc2[nH]1`, the IC50 in data set [1] (read-out: IC50) is 560 nM; in data set [3] it was 12600 nM. Moreover, the EC50 in data set [2] (read-out: EC50) stood at 630 nM. In addition, in data set [4] (setting [7]), the logD was found to be 2.3. In addition, in data set [5], the microsomal CLint was 3 µL/min/mg.
A word on the inhibition: it is the share of the control response that was lost under treatment. Lower therefore signals a response near the control. In the case of `Cc1ccc2[nH]c(C(=O)N[C@H]3Cc4ccccc4[C@H]3C(=O)NCCN(C)C)cc2c1`, in data set [4] (setting [7]), the logD came out at 2.3. The same compound displayed an inhibition at 11 µM in data set [6] of 42%.
Take `Cn1ccc2cc(C(=O)N[C@H]3Cc4ccccc4[C@@H]3NC(=O)c3cnccc3N)c(F)cc21`: the EC50 in data set [2] (read-out: EC50) is 135 nM. For the same compound, in data set [4] (setting [7]), the logD amounted to 3.1.
Turning to `N#Cc1ccc2[nH]c(C(=O)N[C@H]3Cc4ccccc4[C@@H]3NC(=O)c3cnccc3N)cc2c1`, the IC50 in data set [1] (read-out: IC50) is 187 nM. Also, the EC50 in data set [2] (read-out: EC50) came to 44 nM. Moreover, in data set [4] (setting [7]), the logD is 2.1.
As to `Cc1ccc2[nH]c(C(=O)N[C@H]3Cc4ccccc4[C@@H]3C(=O)N[C@H]3CCCN(C)C3)cc2c1`, the EC50 in data set [2] (read-out: EC50) worked out at 0.1 nM. Further, in data set [4] (setting [7]), the logD stood at 3. Further, in data set [6], the inhibition at 11 µM came to 30%. The microsomal CLint in data set [5] worked out at 132 µL/min/mg.
In the case of `Cc1ccc2[nH]c(C(=O)N[C@@H]3Cc4ccccc4[C@@H]3NC(=O)CCN(C)C)cc2c1`, the IC50 in data set [1] (read-out: IC50) was 1260 nM; in data set [3] it was 6310 nM. The EC50 in data set [2] (read-out: EC50) turned out to be 1500 nM.
In the same order, the values of `Cc1ccc2[nH]c(C(=O)N[C@H]3Cc4ccccc4[C@@H]3NC(=O)CCN(C)C)cc2c1` are 16 nM, 7940 nM and 21 nM.
As for `Cc1ccc2[nH]c(C(=O)N[C@H]3Cc4ccccc4[C@H]3NC(=O)CCN(C)C)cc2c1`, the IC50 in data set [1] (read-out: IC50) was 69 nM; in data set [3], 25100 nM. Moreover, the EC50 in data set [2] (read-out: EC50) was 100 nM.
Turning to `Cc1ccc2[nH]c(C(=O)N[C@H]3Cc4ccccc4[C@@H]3NC(=O)[C@@H]3CNCCOC3)cc2c1`, the EC50 in data set [2] (read-out: EC50) is 137 nM. Also, the logD in data set [4] (setting [7]) amounted to 2.6.
As to `CN1CCCCC(C(=O)N[C@H]2c3ccccc3C[C@@H]2NC(=O)c2ccc3c(ccn3C)c2)C1` (stereo in doubt; 27), the IC50 in data set [1] (read-out: IC50) was found to be 107 nM. Also, the EC50 in data set [2] (read-out: EC50) is 36 nM. Moreover, the logD in data set [4] (setting [7]) was 2.1.
For `Cc1ccc2[nH]c(C(=O)N[C@@H]3Cc4ccccc4[C@H]3NC(=O)CCN(C)C)cc2c1`, the IC50 in data set [1] (read-out: IC50) is 930 nM; in data set [3], 2510 nM. In addition, the EC50 in data set [2] (read-out: EC50) turned out to be 226 nM.
Turning to `CN1N=C2CCN(C(=O)[C@@H](COCc3ccccc3)NC(=O)C(C)(C)N)C[C@@]2(Cc2ccccc2)C1=O` [CAPROMORELIN], the IC50 in data set [1] (read-out: IC50) was found to be 22 nM. In data set [2] (read-out: EC50), the EC50 worked out at 0.9 nM.
Take `CN1CCC[C@H](C(=O)N[C@H]2c3ccccc3C[C@@H]2NC(=O)c2ccc3c(ccn3C)c2)C1`: the IC50 in data set [1] (read-out: IC50) came out at 556 nM. The EC50 in data set [2] (read-out: EC50) amounted to 28 nM. Besides, in data set [4] (setting [7]), the logD worked out at 2.1.
Turning to `CN1CCCCC(C(=O)N[C@H]2c3ccccc3C[C@@H]2NC(=O)c2ccc3c(ccn3C)c2)C1` (stereo in doubt; 28), the IC50 in data set [1] (read-out: IC50) is 189 nM. Further, the EC50 in data set [2] (read-out: EC50) came to 76 nM. This compound also had a logD in data set [4] (octanol/water) of 1.6.
With `Nc1ccncc1C(=O)N[C@H]1c2ccccc2C[C@@H]1NC(=O)c1cc2c(F)cc(F)cc2[nH]1`, the IC50 in data set [1] (read-out: IC50) came out at 14 nM. In addition, the EC50 in data set [2] (read-out: EC50) was determined as 3 nM. The logD in data set [4] (setting [7]) amounted to 3.1.
Regarding `Nc1ccncc1C(=O)N[C@H]1c2ccccc2C[C@@H]1NC(=O)c1nc2cc(F)c(F)cc2[nH]1`, in data set [1] (read-out: IC50), the IC50 is 89 nM. For the same compound, in data set [2] (read-out: EC50), the EC50 was 23 nM. The logD in data set [4] (setting [7]) came to 2.4.
The matching figures for `CN1CC[C@@H](C(=O)N[C@H]2c3ccccc3C[C@@H]2NC(=O)c2ccc3c(ccn3C)c2)C1`: 288 nM, 129 nM and 1.4.
For `Cc1ccc2[nH]c(C(=O)N[C@H]3Cc4ccccc4[C@@H]3NC(=O)[C@H]3COCCN(C)C3)cc2c1`, the EC50 in data set [2] (read-out: EC50) came out at 21 nM. The logD in data set [4] (setting [7]) worked out at 3.7.
Turning to `CN1CC[C@H](C(=O)N[C@H]2c3ccccc3C[C@@H]2NC(=O)c2ccc3c(ccn3C)c2)C1`, the IC50 in data set [1] (read-out: IC50) was found to be 343 nM. The EC50 in data set [2] (read-out: EC50) was 250 nM. Further, in data set [4] (setting [7]), the logD is 1.4.
Consider `O=C(N[C@H]1Cc2ccccc2[C@@H]1NC(=O)[C@H]1CCNC1)c1cc2cc(F)ccc2[nH]1`, for which the IC50 in data set [1] (read-out: IC50) was 189 nM; in data set [3], more than 10000 nM. In addition, the EC50 in data set [2] (read-out: EC50) amounted to 47 nM.
Regarding `Cn1ccc2cc(C(=O)N[C@H]3Cc4ccccc4[C@@H]3NC(=O)c3cnccc3N)cc(F)c21`, in data set [2] (read-out: EC50), the EC50 came out at 7 nM. Moreover, in data set [4] (setting [7]), the logD is 4.
For the compound `CC(=O)N1CCO[C@H](C(=O)N[C@H]2c3ccccc3C[C@@H]2NC(=O)c2ccc3c(ccn3C)c2)C1`, the figures for the EC50 in data set [2] (read-out: EC50) and in data set [2] (read-out: pEC50 (converted)) were more than 7700 nM and more than 10000 nM, respectively. Besides, the logD in data set [4] (setting [7]) is 2.2.

These data come from ChEMBL document CHEMBL4130628, “Identification and Pharmacological Profile of an Indane Based Series of Ghrelin Receptor Full Agonists” (J Med Chem, 2018).
